ChEMBL document CHEMBL1143315, “Investigation of ketone warheads as alternatives to the nitrile for preparation of potent and selective cathepsin K inhibitors” (Bioorg Med Chem Lett, 2009)

Columns and labels:
[1] = target: Cathepsin K (Homo sapiens, UniProt P43235); experiment: Inhibition of humanized rabbit cathepsin K
[2] = organism: Homo sapiens; experiment: Selectivity ratio of IC50 for human cathepsin S to IC50 for humanized rabbit cathepsin K
[3] = organism: Homo sapiens; experiment: Selectivity ratio of IC50 for human cathepsin L to IC50 for humanized rabbit cathepsin K
[4] = organism: Homo sapiens; experiment: Selectivity ratio of IC50 for human cathepsin B to IC50 for humanized rabbit cathepsin K
[5] = Half life in rat at 2 to 5 mg/kg, iv; type: ADME, organism-based; design: dose 2-5 mg/kg, route intravenous; conditions: in vivo
Procedure, shortened: (§1)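 Rats were given a single IV dose of 2–5 mg/kg in 60% PEG 200. Half-life (t1/2) and clearance (Cl, mL/min/kg) were taken from the plasma profile. Where two distinct phases were seen, separate t1/2a and terminal t1/2b values were calculated.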

[6] = Clearance in rat at 2 to 5 mg/kg, iv; type: ADME, organism-based; design: dose 2-5 mg/kg, route intravenous; conditions: in vivo; procedure, shortened: as §1
[7] = organism: Rattus norvegicus; experiment: Metabolic stability in rat hepatocytes assessed as compound remaining after 2 hrs
[8] = Terminal half life in rat at 2 to 5 mg/kg, iv; type: ADME, organism-based; design: dose 2-5 mg/kg, route intravenous; conditions: in vivo, read-out: beta t1/2 (converted); procedure, shortened: as §1
[9] = Primary phase half life in rat at 2 to 5 mg/kg, iv; type: ADME, organism-based; design: dose 2-5 mg/kg, route intravenous; conditions: in vivo, read-out: alphat1/2 (converted); procedure, shortened: as §1

Row | Compound | IC50 [1] [nM] | Ratio IC50 [2] | Ratio IC50 [3] | Ratio IC50 [4] | half-life [5] [h] | clearance [6] [mL/min/kg] | remaining at 2 h [7] [%] | half-life [8] [h] | half-life [9] [h]
1 | CC(C)(F)C[C@H](N[C@@H](c1ccc(-c2ccc(S(C)(=O)=O)cc2)cc1)C(F)(F)F)C(=O)NC1CCCN(S(=O)(=O)Cc2ccccc2)CC1=O (stereo not given in full) | 159 | 8 | > 63 | 50 |  |  |  |  | 
2 | CC(C)(F)C[C@H](N[C@@H](c1ccc(-c2ccc(S(C)(=O)=O)cc2)cc1)C(F)(F)F)C(=O)NC1CN(S(=O)(=O)c2ccccn2)CC1=O (stereo not given in full) | 85 |  |  |  | 1.3 | 43 |  |  | 
3 | CC(C)(F)C[C@H](N[C@@H](c1ccc(-c2ccc(S(C)(=O)=O)cc2)cc1)C(F)(F)F)C(=O)NC1CCCN(S(=O)(=O)c2ccccn2)CC1=O (stereo in doubt; 9) [listing 1 of 2 here] |  | 45 | 939 | > 1000 |  |  |  |  | 
4 | CC(C)(F)C[C@H](N[C@@H](c1ccc(-c2ccc(S(C)(=O)=O)cc2)cc1)C(F)(F)F)C(=O)NC1CCCN(S(=O)(=O)c2ccccn2)CC1=O (stereo in doubt; 10) [listing 1 of 2 here] |  | 54 | > 1000 | > 1000 |  |  |  |  | 
5 | COC(=O)NCC(=O)CNC(=O)[C@H](CC(C)(C)F)N[C@@H](c1ccc(-c2ccc(S(C)(=O)=O)cc2)cc1)C(F)(F)F | 45 | 38 | 152 | 148 | 1.1 | 17 |  |  | 
6 | CC(C)(F)C[C@H](N[C@@H](c1ccc(-c2ccc(S(C)(=O)=O)cc2)cc1)C(F)(F)F)C(=O)NC1CCCN(S(C)(=O)=O)CC1=O (stereo not given in full) | 16 | 114 | 617 | > 1000 |  |  |  |  | 
7 | CC(C)(F)C[C@H](N[C@@H](c1ccc(-c2ccc(S(C)(=O)=O)cc2)cc1)C(F)(F)F)C(=O)NC1CN(C(=O)NS(=O)(=O)c2ccccc2)CC1=O (stereo not given in full) | 68 | > 6 | > 147 | 9 |  |  |  |  | 
8 | CC(C)(F)C[C@H](N[C@@H](c1ccc(-c2ccc(S(C)(=O)=O)cc2)cc1)C(F)(F)F)C(=O)NC1CNCC1=O (stereo not given in full) | 9.8 | 159 | 16 | 485 |  |  |  |  | 
9 | CC(C)(F)C[C@H](N[C@@H](c1ccc(-c2ccc(S(C)(=O)=O)cc2)cc1)C(F)(F)F)C(=O)NC1CCN(c2ccccc2)CC1=O (stereo not given in full) | 8.3 | 8 | 101 | 2 |  |  |  |  | 
10 | CC(C)(F)C[C@H](N[C@@H](c1ccc(-c2ccc(S(C)(=O)=O)cc2)cc1)C(F)(F)F)C(=O)NC1CCCN(S(=O)(=O)c2ccccn2)CC1=O (stereo in doubt; 10) [listing 2 of 2 here] | 10 |  |  |  |  |  |  |  | 
11 | CC(C)(F)C[C@H](N[C@@H](c1ccc(-c2ccc(S(C)(=O)=O)cc2)cc1)C(F)(F)F)C(=O)NC1CCN(c2ccccc2S(C)(=O)=O)CC1=O (stereo not given in full) | 6.9 | 3.9 | 91 | 1 |  |  |  |  | 
12 | CC(C)(F)C[C@H](N[C@@H](c1ccc(-c2ccc(S(C)(=O)=O)cc2)cc1)C(F)(F)F)C(=O)NC1CN(C(N)=O)CC1=O (stereo not given in full) | 7.3 | 104 | 40 | 355 |  |  |  |  | 
13 | CC(C)(F)C[C@H](N[C@@H](c1ccc(-c2ccc(S(C)(=O)=O)cc2)cc1)C(F)(F)F)C(=O)NC1CCN(S(=O)(=O)c2ccccn2)CC1=O (stereo not given in full) | 5.7 | 22 | 621 | 232 | 0.6 | 24 |  |  | 
14 | CC(C)(F)C[C@H](N[C@@H](c1ccc(-c2ccc(S(C)(=O)=O)cc2)cc1)C(F)(F)F)C(=O)NC1CCCN(S(=O)(=O)c2ccccn2)CC1=O (stereo in doubt; 11) [listing 2 of 2 here] |  | 35 | 681 | > 1000 |  |  |  |  | 
15 | CC(C)(F)C[C@H](N[C@@H](c1ccc(-c2ccc(S(C)(=O)=O)cc2)cc1)C(F)(F)F)C(=O)NC1CCCNCC1=O (stereo not given in full) | 33 | 179 | 236 | 303 |  |  |  |  | 
16 | CCOC(=O)N1CCCC(NC(=O)[C@H](CC(C)(C)F)N[C@@H](c2ccc(-c3ccc(S(C)(=O)=O)cc3)cc2)C(F)(F)F)C(=O)C1 (stereo not given in full) | 54 | 46 | > 185 | > 185 |  |  |  |  | 
17 | CC(C)(F)C[C@H](N[C@@H](c1ccc(-c2ccc(S(C)(=O)=O)cc2)cc1)C(F)(F)F)C(=O)NC1CN(C(=O)NCc2ccccc2)CC1=O (stereo not given in full) | 15 | 36 | 667 | 53 |  |  |  |  | 
18 | CCOC(=O)N1CCC(NC(=O)[C@H](CC(C)(C)F)N[C@@H](c2ccc(-c3ccc(S(C)(=O)=O)cc3)cc2)C(F)(F)F)C(=O)C1 (stereo not given in full) | 9 | 10 | > 1000 | 364 |  |  |  |  | 
19 | CC(C)(F)C[C@H](N[C@@H](c1ccc(-c2ccc(S(C)(=O)=O)cc2)cc1)C(F)(F)F)C(=O)NC1CN(C(=O)Nc2ccccc2)CC1=O (stereo not given in full) | 7.3 | 104 | 40 | 355 |  |  |  |  | 
20 | CC(C)(F)C[C@H](N[C@@H](c1ccc(-c2ccc(S(C)(=O)=O)cc2)cc1)C(F)(F)F)C(=O)NC1CN(S(C)(=O)=O)CC1=O (stereo not given in full) | 27 | 313 | 158 | 370 |  |  |  |  | 

Second part, the compound after the results:

Row | IC50 [1] [nM] | Ratio IC50 [2] | Ratio IC50 [3] | Ratio IC50 [4] | half-life [5] [h] | clearance [6] [mL/min/kg] | remaining at 2 h [7] [%] | half-life [8] [h] | half-life [9] [h] | Compound
21 | 2.9 | 14 | 197 | 188 |  |  |  |  |  | CC(C)(F)C[C@H](N[C@@H](c1ccc(-c2ccc(S(C)(=O)=O)cc2)cc1)C(F)(F)F)C(=O)NC1CN(C(=O)c2ccccc2)CC1=O (stereo not given in full)
22 | 2.6 | 33 | 984 | > 1000 |  |  |  |  |  | CC(C)(F)C[C@H](N[C@@H](c1ccc(-c2ccc(S(C)(=O)=O)cc2)cc1)C(F)(F)F)C(=O)NC1CCCN(S(=O)(=O)c2cccc[n+]2[O-])CC1=O (stereo not given in full)
23 | 1.6 |  |  |  | 2.1 | 53 |  |  |  | CCOC(=O)N1CC(=O)C(NC(=O)[C@H](CC(C)(C)F)N[C@@H](c2ccc(-c3ccc(S(C)(=O)=O)cc3)cc2)C(F)(F)F)C1 (stereo not given in full)
24 | 0.2 |  |  |  | 6 | 2 |  |  |  | CC(C)(F)C[C@H](N[C@@H](c1ccc(-c2ccc(S(C)(=O)=O)cc2)cc1)C(F)(F)F)C(=O)NC1(C#N)CC1 [ODANACATIB]
25 | 1.8 |  |  |  |  |  |  |  |  | CC(C)(F)C[C@H](N[C@@H](c1ccc(-c2ccc(S(C)(=O)=O)cc2)cc1)C(F)(F)F)C(=O)NC1CCCN(S(=O)(=O)c2ccccn2)CC1=O (stereo in doubt; 11) [listing 1 of 2 here]
26 | 4.2 | 604 | > 1000 | > 1000 | 1.2 | 67 |  |  |  | CC(=O)N1CC(=O)C(NC(=O)[C@H](CC(C)(C)F)N[C@@H](c2ccc(-c3ccc(S(C)(=O)=O)cc3)cc2)C(F)(F)F)C1 (stereo not given in full)
27 | 2 |  |  |  |  | 46 | 56 | 11 | 0.6 | CC(C)(F)C[C@H](N[C@@H](c1ccc(-c2ccc(S(C)(=O)=O)cc2)cc1)C(F)(F)F)C(=O)NC1CCCN(S(=O)(=O)c2ccccn2)CC1=O (stereo in doubt; 9) [listing 2 of 2 here]
28 | 3.9 | 29 | 403 | 27 |  |  |  |  |  | CC(C)(F)C[C@H](N[C@@H](c1ccc(-c2ccc(S(C)(=O)=O)cc2)cc1)C(F)(F)F)C(=O)NC1CN(C(=O)OC(C)(C)C)CC1=O (stereo not given in full)
29 | 4.3 |  |  |  | 2.8 | 40 |  |  |  | COC(=O)N1CC(=O)C(NC(=O)[C@H](CC(C)(C)F)N[C@@H](c2ccc(-c3ccc(S(C)(=O)=O)cc3)cc2)C(F)(F)F)C1 (stereo not given in full)
